Converted amounts (≈) assume the structure as drawn.
What was measured:
Type in all cases: functional
MCF7 = assay: Cytotoxicity against human MCF7 cells after 48 hrs by SRB assay; details: MCF7, 48 h
Outline: (§1)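 Human tumour lines in RPMI1640 with 5% fetal bovine serum, trypsinized and counted by hemacytometer, seeded in 96-well plates and allowed 24 h before serial compound dilutions were added. After 48 h exposure, cells were fixed with trichloroacetic acid and stained with sulforhodamine B, and optical density was read. GI50 was taken as the concentration halving net protein increase.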

[1] = Cytotoxicity against human BxPC3 cells after 48 hrs by SRB assay; details: BXPC-3, 48 h; outline: as §1
SF-268 = assay: Cytotoxicity against human SF268 cells after 48 hrs by SRB assay; details: SF-268, 48 h; outline: as §1
DU-145 = assay: Cytotoxicity against human DU145 cells after 48 hrs by SRB assay; details: DU-145, 48 h; outline: as §1
[2] = Cytotoxicity against human KM20L2 cells after 48 hrs by SRB assay; details: KM-20L2, 48 h; outline: as §1
NCI-H460 = assay: Cytotoxicity against human NCI-H460 cells after 48 hrs by SRB assay; details: NCI-H460, 48 h; outline: as §1
P388 = assay: Cytotoxicity against mouse P388 cells after 48 hrs; details: P388, 48 h, read-out: ED50 (the source's name)
Outline: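 Murine P388 leukemia cells, counted by Coulter counter, were grown 24 h in Fisher medium with 10% horse serum, then exposed 48 h to serial compound dilutions. Cell numbers were determined with a Coulter particle counter, and ED50 was calculated for growth inhibition.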

Structure (SMILES) | GI50 (MCF7) | GI50 [1] | GI50 (SF-268) | GI50 (DU-145) | GI50 [2] | GI50 (NCI-H460) | EC50 (P388)
C=C(C)[C@@H]1CC[C@]2(COC(C)=O)CC[C@]3(C)[C@H](CC[C@@H]4[C@@]5(C)CCC(=O)C(C)(C)[C@@H]5CC[C@]43C)[C@@H]12 | 8 µg/mL (≈ 16.6 µM) | > 10 µg/mL | 10.6 µg/mL (≈ 22 µM) | > 10 µg/mL | 12.7 µg/mL (≈ 26.3 µM) | 5.2 µg/mL (≈ 10.8 µM) | 0.12 µg/mL (≈ 0.249 µM)
C=C(C)[C@@H]1CC[C@]2(COC(C)=O)CC[C@]3(C)[C@H](CC[C@@H]4[C@@]5(C)CC6=NC(C)(C)N=C6C(C)(C)[C@@H]5CC[C@]43C)[C@@H]12 | 11.2 µg/mL (≈ 20.9 µM) | 14.5 µg/mL (≈ 27.1 µM) | > 10 µg/mL | > 10 µg/mL | > 10 µg/mL | > 10 µg/mL | –
C=C(C)[C@@H]1CC[C@]2(CO)CC[C@]3(C)[C@H](CC[C@@H]4[C@@]5(C)CC[C@H](O)C(C)(C)[C@@H]5CC[C@]43C)[C@@H]12 [BETULIN] | > 10 µg/mL | 9.3 µg/mL (≈ 21 µM) | > 10 µg/mL | > 10 µg/mL | > 10 µg/mL | 7.4 µg/mL (≈ 16.7 µM) | –
C=C(C)[C@@H]1CC[C@]2(CO)CC[C@]3(C)[C@H](CC[C@@H]4[C@@]5(C)CC6=NC(C)(C)N=C6C(C)(C)[C@@H]5CC[C@]43C)[C@@H]12 | 2 µg/mL (≈ 4.06 µM) | 1.9 µg/mL (≈ 3.86 µM) | 6.9 µg/mL (≈ 14 µM) | 5.8 µg/mL (≈ 11.8 µM) | 4.9 µg/mL (≈ 9.94 µM) | 2.8 µg/mL (≈ 5.68 µM) | –
CC1(C)CC[C@]23CC[C@]4(C)[C@H](CC[C@@H]5[C@@]6(C)C=C(N)C(=O)C(C)(C)[C@@H]6CC[C@]54C)[C@H]2[C@H]1OC3 | 11.2 µg/mL (≈ 24.7 µM) | 10.8 µg/mL (≈ 23.8 µM) | > 10 µg/mL | > 10 µg/mL | > 10 µg/mL | > 10 µg/mL | –
C=C(C)[C@@H]1CC[C@]2(COC(C)=O)CC[C@]3(C)[C@H](CC[C@@H]4[C@@]5(C)CC(Br)(Br)C(=O)C(C)(C)[C@@H]5CC[C@]43C)[C@@H]12 | 2.5 µg/mL (≈ 3.9 µM) | 1 µg/mL (≈ 1.56 µM) | 4.4 µg/mL (≈ 6.87 µM) | 3.8 µg/mL (≈ 5.93 µM) | 4.2 µg/mL (≈ 6.56 µM) | 4.4 µg/mL (≈ 6.87 µM) | 0.391 µg/mL (≈ 0.61 µM)
C=C(C)[C@@H]1CC[C@]2(COC(C)=O)CC[C@]3(C)[C@H](CC[C@@H]4[C@@]5(C)CC[C@H](OC(C)=O)C(C)(C)[C@@H]5CC[C@]43C)[C@@H]12 [BETULIN DIACETATE] | > 10 µg/mL | > 10 µg/mL | > 10 µg/mL | > 10 µg/mL | > 10 µg/mL | > 10 µg/mL | 0.806 µg/mL
CC1(C)CC[C@]23CC[C@]4(C)[C@H](CC[C@@H]5[C@@]6(C)CC(N=[N+]=[N-])C(=O)C(C)(C)[C@@H]6CC[C@]54C)[C@H]2[C@H]1OC3 (some centres undefined) | 4.7 µg/mL (≈ 9.76 µM) | 3.1 µg/mL (≈ 6.44 µM) | 8.7 µg/mL (≈ 18.1 µM) | 4.5 µg/mL (≈ 9.34 µM) | 7.9 µg/mL (≈ 16.4 µM) | 3.8 µg/mL (≈ 7.89 µM) | –
C=C(C)[C@@H]1CC[C@]2(C(=O)OC)CC[C@]3(C)[C@H](CC[C@@H]4[C@@]5(C)C=C(N6CCOCC6)C(=O)C(C)(C)[C@@H]5CC[C@]43C)[C@@H]12 | 6.1 µg/mL (≈ 11.1 µM) | 3.9 µg/mL (≈ 7.07 µM) | > 10 µg/mL | > 10 µg/mL | > 10 µg/mL | 4.4 µg/mL (≈ 7.97 µM) | –
C=C(C)[C@@H]1CC[C@]2(COC(C)=O)CC[C@]3(C)[C@H](CC[C@@H]4[C@@]5(C)CC(=O)C(O)C(C)(C)[C@@H]5CC[C@]43C)[C@@H]12 (some centres undefined) | 5.8 µg/mL (≈ 11.6 µM) | 9.1 µg/mL (≈ 18.2 µM) | 6.1 µg/mL (≈ 12.2 µM) | > 10 µg/mL | 5.9 µg/mL (≈ 11.8 µM) | 8 µg/mL (≈ 16 µM) | > 10 µg/mL
C=C(C)[C@@H]1CC[C@]2(C(=O)OC)CC[C@]3(C)[C@H](CC[C@@H]4[C@@]5(C)CCC(=O)C(C)(C)[C@@H]5CC[C@]43C)[C@@H]12 [METHYL BETULONATE] | 2.7 µg/mL (≈ 5.76 µM) | 2.4 µg/mL (≈ 5.12 µM) | 2.7 µg/mL (≈ 5.76 µM) | 2.3 µg/mL (≈ 4.91 µM) | 2.2 µg/mL (≈ 4.69 µM) | 2.3 µg/mL (≈ 4.91 µM) | > 10 µg/mL
C=C(C)[C@@H]1CC[C@]2(COC(C)=O)CC[C@]3(C)[C@H](CC[C@@H]4[C@@]5(C)CC[C@H](O)C(C)(C)[C@@H]5CC[C@]43C)[C@@H]12 | 3 µg/mL (≈ 6.19 µM) | 4.1 µg/mL (≈ 8.46 µM) | 4 µg/mL (≈ 8.25 µM) | 7.6 µg/mL (≈ 15.7 µM) | 5 µg/mL (≈ 10.3 µM) | 2.5 µg/mL (≈ 5.16 µM) | 0.805 µg/mL (≈ 1.66 µM)
CC1(C)CC[C@]23CC[C@]4(C)[C@H](CC[C@@H]5[C@@]6(C)C=C(O)C(=O)C(C)(C)[C@@H]6CC[C@]54C)[C@H]2[C@H]1OC3 | 7.1 µg/mL (≈ 15.6 µM) | > 10 µg/mL | > 10 µg/mL | 9.3 µg/mL (≈ 20.5 µM) | 8 µg/mL (≈ 17.6 µM) | 8.8 µg/mL (≈ 19.4 µM) | –
C=C(C)[C@@H]1CC[C@]2(COC(C)=O)CC[C@]3(C)[C@H](CC[C@@H]4[C@@]5(C)C[C@@H](Br)C(=O)C(C)(C)[C@@H]5CC[C@]43C)[C@@H]12 | 4.1 µg/mL (≈ 7.3 µM) | 3.1 µg/mL (≈ 5.52 µM) | 10.1 µg/mL (≈ 18 µM) | 9 µg/mL (≈ 16 µM) | 9.6 µg/mL (≈ 17.1 µM) | 12.8 µg/mL (≈ 22.8 µM) | 0.725 µg/mL (≈ 1.29 µM)
C=C(C)[C@@H]1CC[C@]2(COC(C)=O)CC[C@]3(C)[C@H](CC[C@@H]4[C@@]5(C)C[C@H](Br)C(=O)C(C)(C)[C@@H]5CC[C@]43C)[C@@H]12 | 3.2 µg/mL (≈ 5.7 µM) | 3.4 µg/mL (≈ 6.05 µM) | 3.4 µg/mL (≈ 6.05 µM) | 6.1 µg/mL (≈ 10.9 µM) | 4.4 µg/mL (≈ 7.83 µM) | 2.8 µg/mL (≈ 4.99 µM) | > 10 µg/mL
CC1(C)CC[C@]23CC[C@]4(C)[C@H](CC[C@@H]5[C@@]6(C)CC(Br)C(=O)C(C)(C)[C@@H]6CC[C@]54C)[C@H]2[C@H]1OC3 (some centres undefined) | 5 µg/mL (≈ 9.62 µM) | 3.1 µg/mL (≈ 5.97 µM) | 3.4 µg/mL (≈ 6.54 µM) | 6.7 µg/mL (≈ 12.9 µM) | 2.7 µg/mL (≈ 5.2 µM) | 2.9 µg/mL (≈ 5.58 µM) | –
CC1(C)CC[C@]23CC[C@]4(C)[C@H](CC[C@@H]5[C@@]6(C)CCC(=O)C(C)(C)[C@@H]6CC[C@]54C)[C@H]2[C@H]1OC3 | > 10 µg/mL | > 10 µg/mL | > 10 µg/mL | > 10 µg/mL | > 10 µg/mL | > 10 µg/mL | –
C=C(C)[C@@H]1CC[C@]2(COC(C)=O)CC[C@]3(C)[C@H](CC[C@@H]4[C@@]5(C)CC(N=[N+]=[N-])C(=O)C(C)(C)[C@@H]5CC[C@]43C)[C@@H]12 (some centres undefined) | 5 µg/mL (≈ 9.55 µM) | 6.6 µg/mL (≈ 12.6 µM) | > 10 µg/mL | 5.7 µg/mL (≈ 10.9 µM) | 4.2 µg/mL (≈ 8.02 µM) | 4.4 µg/mL (≈ 8.4 µM) | > 10 µg/mL
CC1(C)CC[C@]23CC[C@]4(C)[C@H](CC[C@@H]5[C@@]6(C)C=C(NC7=C[C@]8(C)[C@H]9CC[C@@H]%10[C@H]%11[C@H]%12OC[C@@]%11(CCC%12(C)C)CC[C@@]%10(C)[C@]9(C)CC[C@H]8C(C)(C)C7=O)C(=O)C(C)(C)[C@@H]6CC[C@]54C)[C@H]2[C@H]1OC3 | > 10 µg/mL | > 10 µg/mL | > 10 µg/mL | > 10 µg/mL | > 10 µg/mL | > 10 µg/mL | –
C=C(C)[C@@H]1CC[C@]2(COC(C)=O)CC[C@]3(C)[C@H](CC[C@@H]4[C@@]5(C)C=C(N)C(=O)C(C)(C)[C@@H]5CC[C@]43C)[C@@H]12 | > 10 µg/mL | 7.9 µg/mL (≈ 15.9 µM) | > 10 µg/mL | > 10 µg/mL | > 10 µg/mL | > 10 µg/mL | > 10 µg/mL
C=C(C)[C@@H]1CC[C@]2(C(=O)OC)CC[C@]3(C)[C@H](CC[C@@H]4[C@@]5(C)CC(=O)CC(C)(C)[C@@H]5CC[C@]43C)[C@@H]12 | 11.6 µg/mL (≈ 24.7 µM) | 8.2 µg/mL (≈ 17.5 µM) | > 10 µg/mL | > 10 µg/mL | > 10 µg/mL | 13.1 µg/mL (≈ 27.9 µM) | > 10 µg/mL
C=C(C)[C@@H]1CC[C@]2(COC(C)=O)CC[C@]3(C)[C@H](CC[C@@H]4[C@@]5(C)C=C(NC6=C[C@]7(C)[C@H]8CC[C@@H]9[C@H]%10[C@H](C(=C)C)CC[C@]%10(COC(C)=O)CC[C@@]9(C)[C@]8(C)CC[C@H]7C(C)(C)C6=O)C(=O)C(C)(C)[C@@H]5CC[C@]43C)[C@@H]12 | > 10 µg/mL | > 10 µg/mL | > 10 µg/mL | > 10 µg/mL | > 10 µg/mL | > 10 µg/mL | > 10 µg/mL

— ChEMBL document CHEMBL3232712, “Antineoplastic agents. 595. Structural modifications of betulin and the X-ray crystal structure of an unusual betulin amine dimer” (2014)
